molecular target: Signal transducer and activator of transcription 3 (Homo sapiens, UniProt P40763); experiment: Inhibition of STAT3 Y705 phosphorylation in human U266 cells by Western blot analysis
Outline: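 Steady-state phosphorylation: exponentially growing U266 cells (1 × 10⁶ cells at 2 × 10⁵ cells/mL, RPMI1640 + 10% FBS) were treated with compound for 1 h. Cells were lysed in PhosphoSafe reagent with protease inhibitors. Western blot used primary antibodies (1:1000, 2 h) and fluorescent secondaries (1 h) at room temperature. A representative blot from several repeats is shown.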

Chain of Signal transducer and activator of transcription 3 (P40763 whole entry): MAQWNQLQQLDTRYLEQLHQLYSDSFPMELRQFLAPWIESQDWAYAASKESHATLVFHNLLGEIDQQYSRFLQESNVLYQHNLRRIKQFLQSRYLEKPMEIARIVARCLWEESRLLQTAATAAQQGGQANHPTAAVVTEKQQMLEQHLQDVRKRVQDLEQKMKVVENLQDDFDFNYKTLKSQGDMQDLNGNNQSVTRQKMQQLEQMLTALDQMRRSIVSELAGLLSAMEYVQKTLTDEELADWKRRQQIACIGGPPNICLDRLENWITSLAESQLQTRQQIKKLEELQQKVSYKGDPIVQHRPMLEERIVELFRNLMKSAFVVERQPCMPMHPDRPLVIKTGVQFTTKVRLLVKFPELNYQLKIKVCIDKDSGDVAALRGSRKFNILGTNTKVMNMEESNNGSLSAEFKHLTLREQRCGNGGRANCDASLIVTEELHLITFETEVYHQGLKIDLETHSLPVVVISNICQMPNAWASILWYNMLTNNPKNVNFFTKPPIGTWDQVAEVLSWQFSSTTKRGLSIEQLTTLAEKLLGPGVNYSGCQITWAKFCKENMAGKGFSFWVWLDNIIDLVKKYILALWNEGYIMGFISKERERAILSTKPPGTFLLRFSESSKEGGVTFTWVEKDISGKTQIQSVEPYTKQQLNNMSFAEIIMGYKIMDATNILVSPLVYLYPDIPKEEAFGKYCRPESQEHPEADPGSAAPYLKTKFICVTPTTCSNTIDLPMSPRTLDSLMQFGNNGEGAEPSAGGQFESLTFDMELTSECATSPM

| EC50 | SMILES |
| --- | --- |
| 200 nM | N#Cc1c(F)c(F)c(-n2cc(C(=O)NCc3ccc(F)cc3)c(=O)c3cc(F)c(F)c(F)c32)c(F)c1F [1-(4-Cyano-2,3,5,6-tetrafluorophenyl)-6,7,8-trifluoro-N-(4-fluorobenzyl)-4-oxo-1,4-dihydroquinoline-3-carboxamide] |
| 130 nM | N#Cc1c(F)c(F)c(-n2cc(C(=O)OCc3ccccc3)c(=O)c3cc(F)c(F)c(F)c32)c(F)c1F [Benzyl 1-(4-Cyano-2,3,5,6-tetrafluorophenyl)-6,7,8-trifluoro-4-oxo-1,4-dihydroquinoline-3-carboxylate] |
| 170 nM | CCOC(=O)c1cn(-c2c(F)c(F)c(C#N)c(F)c2F)c2c(F)c(F)c(F)cc2c1=O [Ethyl 1-(4-Cyano-2,3,5,6-tetrafluorophenyl)-6,7,8-trifluoro-4-oxo-1,4-dihydroquino-line-3-carboxylate] |

Further lines, the molecule ahead of its results:

| SMILES | EC50 |
| --- | --- |
| O=C(O)c1cn(-c2c(F)c(F)c(F)c(F)c2F)c2c(F)c(F)c(F)c(F)c2c1=O [5,6,7,8-Tetrafluoro-4-oxo-1-(pentafluoro-phenyl)-1,4-dihydroquinoline-3-carboxylic acid] | 46000 nM |
| CCOC(=O)c1cn(-c2c(F)c(F)c(F)c(F)c2F)c2c(F)c(F)c(F)c(F)c2c1=O [Ethyl 5,6,7,8-tetrafluoro-4-oxo-1-(pentafluorophenyl)-1,4-dihydroquinoline-3-carboxylate] | 4600 nM |
